# The source made the active and inactive calls. The calls are words filed in the database; no cut-off is given here.
# Columns and labels:
# [1] = target: T1, 5-hydroxytryptamine receptor 1A (Rattus norvegicus, UniProt P19327); assay: In vitro displacement of radioactively labeled ligand [3H]8-OH-DPAT from 5-hydroxytryptamine 1A receptor site in CHO cells; assay type: cell-based
# T1 sequence (P19327 whole entry): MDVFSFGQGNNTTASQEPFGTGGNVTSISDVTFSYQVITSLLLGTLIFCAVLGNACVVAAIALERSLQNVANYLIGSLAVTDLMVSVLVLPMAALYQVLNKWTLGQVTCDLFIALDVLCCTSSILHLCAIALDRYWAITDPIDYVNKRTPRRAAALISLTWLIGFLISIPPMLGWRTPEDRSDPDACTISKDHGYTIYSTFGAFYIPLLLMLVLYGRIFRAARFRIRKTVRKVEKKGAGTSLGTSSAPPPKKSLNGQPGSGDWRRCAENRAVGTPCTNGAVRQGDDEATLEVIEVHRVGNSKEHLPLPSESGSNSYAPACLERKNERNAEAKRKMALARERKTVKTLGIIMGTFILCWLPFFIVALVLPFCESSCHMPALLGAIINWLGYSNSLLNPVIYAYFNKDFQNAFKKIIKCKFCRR
# [2] = target: D(2) dopamine receptor (Rattus norvegicus, UniProt P61169); assay: Displacement of [3H]U-86170 from Dopamine receptor D2
# Sequence of D(2) dopamine receptor (P61169 whole entry): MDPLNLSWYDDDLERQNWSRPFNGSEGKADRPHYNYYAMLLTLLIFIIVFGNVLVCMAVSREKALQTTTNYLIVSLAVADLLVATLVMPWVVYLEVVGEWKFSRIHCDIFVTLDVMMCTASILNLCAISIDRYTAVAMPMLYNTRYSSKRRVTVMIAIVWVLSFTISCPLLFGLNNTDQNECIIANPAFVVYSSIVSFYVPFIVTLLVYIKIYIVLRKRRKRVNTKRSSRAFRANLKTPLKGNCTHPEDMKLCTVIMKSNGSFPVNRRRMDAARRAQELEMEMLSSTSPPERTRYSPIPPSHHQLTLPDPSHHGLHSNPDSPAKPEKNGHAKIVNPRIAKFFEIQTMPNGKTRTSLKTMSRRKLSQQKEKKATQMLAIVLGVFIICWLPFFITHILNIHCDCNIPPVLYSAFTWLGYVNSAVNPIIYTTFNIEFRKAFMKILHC
# In short: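 Competition binding at cloned D2 receptors expressed in CHO-K1 cells, using the agonist [3H]U86170 (62 Ci/mmol, 2 nM) against 11 dilutions of test compound. IC50 was fitted to a one-site model by nonlinear least squares. Ki was obtained with the Cheng–Prusoff equation.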
# [3] = species on record: Rattus norvegicus; assay: In vitro metabolic stability of the test compound was evaluated after incubation in the presence of freshly isolated rat hepatocytes; Metabolic stability NT = not tested; assay type: functional, Hepatocyte
# In short: (§1)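 Rat hepatocytes were prepared by a modified collagenase perfusion method. Each compound was incubated at three concentrations in suspension at 5 million cells/mL. Initial rates were analysed by direct linear plot to give apparent Vmax and Km, and CLint = Vmax/Km. Rates were measured by HPLC and expressed relative to a reference compound incubated at the same time.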
# [4] = species on record: Rattus norvegicus; assay: (§2) In vitro metabolic stability of the test compound was evaluated after incubation in the presence of freshly isolated rat hepatocytes; assay type: functional, Hepatocyte; set-up: reference not given here
# In short: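 Rat hepatocytes were isolated by modified collagenase perfusion and incubated as suspensions (5 million cells/mL) with each compound at three concentrations. Parent loss was followed by HPLC. Initial rates gave apparent Vmax and Km by direct linear plot, with CLint = Vmax/Km. Stability is expressed relative to a reference compound incubated at the same time.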
# [5] = test system: Rattus norvegicus; assay: postsynaptic effects was assessed by the increase in the locomotor activity (reversal of reserpine induced hypokinesia) during a 30 min period after subcutaneous administration using photocell motility meters at the dose of 12.5(mic roM/kg); assay type: ADME, organism-based; conditions: in vivo, sc, 0.5 h
# In short: (§3)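 Reserpine 5 mg/kg sc was given 18 h before testing to male Sprague–Dawley rats. Test drug was given sc in the neck, and rats were placed singly in photocell motility meters. Accumulated counts were recorded over 30 min (mean, n = 4), with gross behaviour observed throughout. Student's t test was applied.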
# [6] = test system: Rattus norvegicus; assay: (§4) 5-HTP accumulation in limbic system was determined in vivo; assay type: functional
# In short: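 Male Sprague–Dawley rats (200–300 g), pretreated with reserpine 5 mg/kg sc 18 h before. Test drug given sc. 5-HTP measured in limbic brain tissue by HPLC with electrochemical detection. Dose–response curves were built from four to six dose levels (n = 4) for each substance and brain area. ED50 reported in μmol/kg sc.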
# [7] = test system: Rattus norvegicus; assay: in vivo effects on DA (dopamine) synthesis in cortex was reported after subcutaneous administration to reserpinized rats; inactive at a dose of 100; assay type: functional, organism-based
# [8] = test system: Rattus norvegicus; assay: In vivo effects on DA (dopamine) synthesis in corps striatum was reported after subcutaneous administration to reserpinized rats; inactive at a dose of 100; assay type: functional, organism-based
# [9] = test system: Rattus norvegicus; assay: In vivo effects on DA (dopamine) synthesis in corps striatum was reported after subcutaneous administration to reserpinized rats; inactive at a dose of 12.5; assay type: functional, organism-based
# In short: (§5)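 Male Sprague–Dawley rats (200–300 g) given reserpine 5 mg/kg sc 18 h before; compounds sc in neck region, 5 mL/kg. DOPA accumulation in striatum or cortex measured by HPLC with electrochemical detection.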
# [10] = test system: Rattus norvegicus; assay: as §4; assay type: functional; remark: listed apart in the source
# In short: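 Male Sprague–Dawley rats (200–300 g) pretreated with reserpine 5 mg/kg sc 18 h beforehand; test drug given sc in neck, 5 mL/kg, neutral pH. 5-HTP in limbic system measured by HPLC with electrochemical detection.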
# [11] = test system: Rattus norvegicus; assay: in vivo effects on DA (dopamine) synthesis in cortex was reported after subcutaneous administration to reserpinized rats; inactive at a dose of 12.5; assay type: functional, organism-based; in short: as §5
# [12] = test system: Rattus norvegicus; assay: uM/kg); assay type: ADME, organism-based; conditions: in vivo
# In short: (§6)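 Male Sprague–Dawley rats got reserpine 5 mg/kg sc in the neck 18 h before testing. Compound was given sc in the neck (5 mL/kg), and rats were placed singly in photocell motility meters. Accumulated counts were recorded over 30 min, mean ± SEM, n = 4, with Student's t test against reserpinized controls. Testing ran 9 a.m.–1 p.m.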
# [13] = test system: Rattus norvegicus; assay: In vivo effects on DA (dopamine) synthesis in corps striatum was reported after subcutaneous administration to reserpinized rats; inactive at a dose of 50; assay type: functional, organism-based; in short: as §5
# [14] = test system: Rattus norvegicus; assay: in vivo effects on DA (dopamine) synthesis in cortex was reported after subcutaneous administration to reserpinized rats; inactive at a dose of 50; assay type: functional, organism-based; in short: as §5
# [15] = test system: Rattus norvegicus; assay: postsynaptic effects was assessed by the increase in the locomotor activity (reversal of reserpine induced hypokinesia) during a 30 min period after subcutaneous administration using photocell motility meters at the dose of 50(micro M/kg); assay type: ADME, organism-based; conditions: in vivo, sc, 0.5 h; in short: as §3
# [16] = test system: Rattus norvegicus; assay: postsynaptic effect was assessed by the increase in the locomotor activity (reversal of reserpine induced hypokinesia) during a 30 min period after subcutaneous administration using photocell motility meters at the dose of 3.1 uM/kg; assay type: ADME, organism-based; conditions: in vivo, sc, 0.5 h; in short: as §3
# [17] = test system: Rattus norvegicus; assay: in vivo effects on DA (dopamine) synthesis in cortex was reported after subcutaneous administration to reserpinized rats; inactive at a dose of 3.1; assay type: functional, organism-based
# [18] = test system: Rattus norvegicus; assay: In vivo effects on DA (dopamine) synthesis in corps striatum was reported after subcutaneous administration to reserpinized rats; inactive at a dose of 3.1; assay type: functional, organism-based
# [19] = test system: Rattus norvegicus; assay: postsynaptic effects was assessed by the increase in the locomotor activity (reversal of reserpine induced hypokinesia) during a 30 min period after subcutaneous administration using photocell motility meters at the dose of 0.8(micr oM/kg); assay type: ADME, organism-based; conditions: in vivo, sc, 0.5 h; in short: as §3
# [20] = test system: Rattus norvegicus; assay: in vivo effects on DA (dopamine) synthesis in cortex was reported after subcutaneous administration to reserpinized rats; inactive at a dose of 2.1; assay type: functional, organism-based
# [21] = test system: Rattus norvegicus; assay: In vivo effects on DA (dopamine) synthesis in corps striatum was reported after subcutaneous administration to reserpinized rats; inactive at a dose of 2.1; assay type: functional, organism-based
# [22] = species on record: Rattus norvegicus; assay: as §2; assay type: ADME, Hepatocyte; in short: as §1
# [23] = test system: Rattus norvegicus; assay: postsynaptic effects was assessed by the increase in the locomotor activity (reversal of reserpine induced hypokinesia) during a 30 min period after subcutaneous administration using photocell motility meters at dose of 12.5 (uM /kg); assay type: functional; in short: as §6
SMILES,Ki [1] [nM],Ki [2] [nM],Metabolic stability [4],also measured
CC(C)=CCN1CC[C@H]2c3c(cccc3C(N)=O)CC[C@H]21,271,> 1000,–,Metabolic stability [3]: 0
C=CCCN1CC[C@H]2c3c(cccc3C(N)=O)CC[C@H]21,82,> 1000,0.33,–
CCN1CC[C@H]2c3c(cccc3C(N)=O)CC[C@H]21,23,> 1000,1.5,Locomotor activity [5]: 13; ED50 [6]: 2 µmol/kg; ED50 [7]: inactive; ED50 [8]: inactive
C=CCN1CC[C@H]2c3c(cccc3C(N)=O)CC[C@H]21,1.5,> 1000,1,ED50 [9]: inactive; ED50 [10]: 0.04 µmol/kg; ED50 [11]: inactive; Locomotor activity [12]: 215
NC(=O)c1cccc2c1[C@@H]1CCN(CC3CC3)[C@@H]1CC2,8.3,> 1000,0.5,ED50 [13]: inactive; ED50 [10]: 1 µmol/kg; ED50 [14]: inactive; Locomotor activity [15]: 32
FCCCN1CC[C@H]2c3c(Br)cccc3CC[C@H]21,4.7,47,–,–
C=CCN1CC[C@H]2c3c(Br)cccc3CC[C@H]21,1,3.2,–,–
CCCN1CC[C@H]2c3c(cccc3C(=O)C(C)C)CC[C@H]21,1.2,62,0.8,Locomotor activity [16]: 450; ED50 [6]: 0.025 µmol/kg; ED50 [17]: inactive; ED50 [18]: inactive
CCCCN1CC[C@H]2c3c(cccc3C(N)=O)CC[C@H]21,83,> 1000,0.3,–
NC(=O)c1cccc2c1[C@@H]1CCN(CCCF)[C@@H]1CC2,3.9,> 1000,0.68,–
CCCN1CC[C@H]2c3c(cccc3C(C)=O)CC[C@H]21,0.4,91,0.13,Locomotor activity [19]: 115; ED50 [6]: 0.0125 µmol/kg; ED50 [20]: inactive; ED50 [21]: inactive
CC(C)=CCN1CC[C@H]2c3c(Br)cccc3CC[C@H]21,266,18,–,Metabolic stability [22]: 0.21
COCCN1CC[C@H]2c3c(Br)cccc3CC[C@H]21,97,252,–,–
CN1CC[C@H]2c3c(cccc3C(N)=O)CC[C@H]21,–,> 1000,4.9,ED50 [13]: inactive; ED50 [10]: 17.6 µmol/kg; ED50 [14]: inactive; Locomotor activity [15]: 23
CCCN(CCC)C(=O)c1cccc2c1[C@@H]1CCN(CCC)[C@@H]1CC2,434,> 1000,–,–
CCCN1CC[C@H]2c3c(cccc3C(N)=O)CC[C@H]21,1.9,> 1630,1,ED50 [13]: inactive; ED50 [10]: 0.28 µmol/kg; ED50 [14]: inactive; Locomotor activity [23]: 249
